Results: ChEMBL document CHEMBL3085623, “Oridonin ring A-based diverse constructions of enone functionality: identification of novel dienone analogues effective for highly aggressive breast cancer by inducing apoptosis” (J Med Chem, 2013)
Values belong to the molecule of their own block, whether it stands above or below them. Active and inactive are the calls of the source. The rule behind the calls is not given here.

How the values were obtained:
MDA-MB-231 [1] = assay: Induction of apoptosis in human MDA-MB-231 cells assessed as upregulation of cleaved PARP level at 10 to 30 uM after 48 hrs by Western blot analysis; type: functional, cell-based
Method in brief: (§1)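 MDA-MB-231 cells treated 48 h with DMSO or compound. Lysates quantified by Bradford; 30 μg protein run on SDS-PAGE and transferred to PVDF. Blocked in 5% milk, then probed overnight: anti-Bcl-2 1:200, Bax 1:1000, PARP 1:10000, NF-κB p65 1:2000, caspase-3 1:1000, β-actin 1:20000. ECL detection.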

MDA-MB-231 [2] = assay: Induction of apoptosis in human MDA-MB-231 cells assessed as downregulation of p65 NF-kappaB level at 10 to 30 uM after 48 hrs by Western blot analysis; type: functional, cell-based; method in brief: as §1
MDA-MB-231 [3] = assay: Induction of apoptosis in human MDA-MB-231 cells assessed as caspase3 cleavage at 10 to 30 uM after 48 hrs by Western blot analysis; type: functional, cell-based; method in brief: as §1
MDA-MB-231 [4] = assay: Antiproliferative activity against human MDA-MB-231 cells after 48 hrs by MTT assay; type: functional, cell-based; details: MDA-MB-231, 48 h
Method in brief: (§2)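 Seeded at 1 × 10^4 cells/well, then exposed to DMSO or compound at 0.01, 0.1, 1, 5, 10 and 100 μM for 48 h. MTT (5 mg/mL in PBS) added for a further 4 h, formazan dissolved in DMSO, OD read at 550 nm. Quadruplicate wells per concentration. IC50 from curve fitting; mean ± SE of three independent experiments.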

MCF7 = assay: Antiproliferative activity against human MCF7 cells after 48 hrs by MTT assay; type: functional, cell-based; details: MCF7, 48 h; method in brief: as §2
MDA-MB-231 [5] = assay: Induction of apoptosis in human MDA-MB-231 cells assessed as downregulation of Bcl2 level at 10 to 30 uM after 48 hrs by Western blot analysis; type: functional, cell-based; method in brief: as §1
MDA-MB-231 [6] = assay: Induction of apoptosis in human MDA-MB-231 cells assessed as upregulation of Bax level at 10 to 30 uM after 48 hrs by Western blot analysis; type: functional, cell-based; method in brief: as §1
MDA-MB-231 [7] = assay: Induction of apoptosis in human MDA-MB-231 cells assessed as downregulation of PARP level at 10 to 30 uM after 48 hrs by Western blot analysis; type: functional, cell-based; method in brief: as §1
HMEC = assay: Growth inhibition of human HMEC cells after 24 hrs
cells = details: Homo sapiens, NCI/ADR-RES, 48 h
MDA-MB-231 [8] = assay: Induction of apoptosis in human MDA-MB-231 cells assessed as early apoptotic cells at 10 uM after 24 hrs using FITC-annexin V and propidium iodide staining by flow cytometry (reference value: 4.55 to 4.85 %); type: functional
MDA-MB-231 [9] = assay: Induction of apoptosis in human MDA-MB-231 cells assessed as early apoptotic cells at 1 uM after 24 hrs using FITC-annexin V and propidium iodide staining by flow cytometry (reference value: 4.55 to 4.85 %); type: functional
MDA-MB-231 [10] = assay: Induction of apoptosis in human MDA-MB-231 cells assessed as live cells at 10 uM after 24 hrs using FITC-annexin V and propidium iodide staining by flow cytometry (reference value: 83.45 to 89.30 %); type: functional
MDA-MB-231 [11] = assay: Induction of apoptosis in human MDA-MB-231 cells assessed as downregulation of Bcl2 level at 2.5 to 10 uM after 48 hrs by Western blot analysis; type: functional, cell-based; method in brief: as §1
MDA-MB-231 [12] = assay: Induction of apoptosis in human MDA-MB-231 cells assessed as PARP cleavage after 48 hrs by Western blot analysis; type: functional, cell-based; method in brief: as §1
MDA-MB-231 [13] = assay: Induction of apoptosis in human MDA-MB-231 cells assessed as early apoptotic cells at 5 uM after 24 hrs using FITC-annexin V and propidium iodide staining by flow cytometry (reference value: 4.55 to 4.85 %); type: functional
MDA-MB-231 [14] = assay: Induction of apoptosis in human MDA-MB-231 cells after 24 hrs using FITC-annexin V and propidium iodide staining by flow cytometry; type: functional, cell-based
MDA-MB-231 [15] = assay: Induction of apoptosis in human MDA-MB-231 cells assessed as dead cells at 1 uM after 24 hrs using FITC-annexin V and propidium iodide staining by flow cytometry (reference value: 0.3 to 1.00 %); type: functional
MDA-MB-231 [16] = assay: Induction of apoptosis in human MDA-MB-231 cells assessed as live cells at 5 uM after 24 hrs using FITC-annexin V and propidium iodide staining by flow cytometry (reference value: 83.45 to 89.30 %); type: functional
MDA-MB-231 [17] = assay: Induction of apoptosis in human MDA-MB-231 cells assessed as downregulation of p65 NF-kappaB level at 2.5 to 10 uM after 48 hrs by Western blot analysis; type: functional, cell-based; method in brief: as §1
MDA-MB-231 [18] = assay: Induction of apoptosis in human MDA-MB-231 cells assessed as live cells at 1 uM after 24 hrs using FITC-annexin V and propidium iodide staining by flow cytometry (reference value: 83.45 to 89.30 %); type: functional
MDA-MB-231 [19] = assay: Induction of apoptosis in human MDA-MB-231 cells assessed as late apoptotic cells at 1 uM after 24 hrs using FITC-annexin V and propidium iodide staining by flow cytometry (reference value: 5.5 to 11.0 %); type: functional
MDA-MB-231 [20] = assay: Induction of apoptosis in human MDA-MB-231 cells assessed as upregulation of Bax level at 2.5 to 10 uM after 48 hrs by Western blot analysis; type: functional, cell-based; method in brief: as §1
MDA-MB-231 [21] = assay: Induction of apoptosis in human MDA-MB-231 cells assessed as dead cells at 10 uM after 24 hrs using FITC-annexin V and propidium iodide staining by flow cytometry (reference value: 0.3 to 1.00 %); type: functional
MDA-MB-231 [22] = assay: Induction of apoptosis in human MDA-MB-231 cells assessed as caspase3 activation after 48 hrs by Western blot analysis; type: functional, cell-based; method in brief: as §1
MDA-MB-231 [23] = assay: Inhibition of colony formation of human MDA-MB-231 cells at 0.625 to 10 uM after 2 weeks by crystal violet staining-based GelCount method; type: functional, cell-based
Method in brief: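 MDA-MB-231 cells seeded at 800/well and left 24 h. Then treated with 0.625–10 μM compound or DMSO, medium with compound renewed every 72 h for two weeks. Stained with 0.01% crystal violet for 10 min after PBS washes. Whole-well density quantified on GelCount. Triplicate; SD; one-way ANOVA.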

MDA-MB-231 [24] = assay: Antitumor activity against human MDA-MB-231 cells xenografted in nude mouse assessed as inhibition of tumor growth at 5 mg/kg, ip administered 5 days per week for 10 days; type: functional, organism-based; design: dose 5 mg/kg
Method in brief: (§3)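 Female nude mice, 4–6 weeks old, kept in a barrier unit on a 12 h light-dark cycle. Each mouse received 2.5 × 10^6 freshly harvested MDA-MB-231 cells in 100 μL PBS into the 3rd mammary fat pad. Mice were randomized into 3 groups. Once tumors reached 200 mm3, dosing was 5 mg/kg ip, 5 days/week for 10 days, in 50% DMSO/50% PEG. Tumor volume (0.5 × L × W2) and body weight were measured daily. One-way ANOVA.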

MDA-MB-231 [25] = assay: Induction of apoptosis in human MDA-MB-231 cells assessed as dead cells at 5 uM after 24 hrs using FITC-annexin V and propidium iodide staining by flow cytometry (reference value: 0.3 to 1.00 %); type: functional
MDA-MB-231 [26] = assay: Induction of apoptosis in human MDA-MB-231 cells assessed as late apoptotic cells at 10 uM after 24 hrs using FITC-annexin V and propidium iodide staining by flow cytometry (reference value: 5.5 to 11.0 %); type: functional
MDA-MB-231 [27] = assay: Induction of apoptosis in human MDA-MB-231 cells assessed as late apoptotic cells at 5 uM after 24 hrs using FITC-annexin V and propidium iodide staining by flow cytometry (reference value: 5.5 to 11.0 %); type: functional
Mus musculus = assay: Toxicity in human MDA-MB-231 cells xenografted nude mouse assessed as change body weight at 5 mg/kg, ip administered 5 days per week for 10 days; type: organism-based; design: dose 5 mg/kg, route intraperitoneal; details: in vivo; method in brief: as §3

IC50 (MDA-MB-231 [4]): 28 µM
IC50 (MCF7): 4.36 µM
IC50 (cells): > 30 µM
SMILES: C=C1C(=O)[C@]23[C@H](O)[C@H]1CC[C@H]2[C@@]12CO[C@]3(O)[C@@H](O)[C@@H]1C(C)(C)CC[C@@H]2O [ORIDONIN]
Activity (MDA-MB-231 [1]): Active
Activity (MDA-MB-231 [2]): Active
Activity (MDA-MB-231 [3]): inactive
Activity (MDA-MB-231 [5]): Active
Activity (MDA-MB-231 [6]): Active
Activity (MDA-MB-231 [7]): Active
IC50 (HMEC): 5.6 µM

IC50 (MDA-MB-231 [4]): > 30 µM
IC50 (MCF7): 10.2 µM
SMILES: C=C1C(=O)[C@@]23C(=O)[C@@H](O)[C@@H]4C(C)(C)[C@@H]5OC[C@]4(C(=O)/C5=C/OC)[C@@H]2CC[C@@H]1[C@H]3O

IC50 (MDA-MB-231 [4]): 9.39 µM
IC50 (MCF7): 3.48 µM
SMILES: C=C1C(=O)[C@]23[C@H](O)[C@H]1CC[C@H]2[C@]12C=CC(=O)C(C)(C)[C@H]1[C@H](O)[C@@]3(O)OC2
IC50 (HMEC): 10.1 µM

IC50 (MDA-MB-231 [4]): 3.49 µM
IC50 (MCF7): 0.56 µM
SMILES: C=C1C(=O)[C@@]23[C@@H]4OC(C)(C)O[C@]25OC[C@]2(C(=O)C=CC(C)(C)[C@H]2[C@@H]5O)[C@@H]3CC[C@@H]14
IC50 (HMEC): 5.11 µM

IC50 (MDA-MB-231 [4]): 2.23 µM
IC50 (MCF7): 1.31 µM
IC50 (cells): 5.82 µM
SMILES: C=C1C(=O)[C@]23[C@H](O)[C@H]1CC[C@H]2[C@@]12CO[C@]3(O)[C@@H](O)[C@@H]1C(C)(C)C=CC2=O
IC50 (HMEC): 4.95 µM

SMILES: C=C1C(=O)[C@@]23[C@@H]4OC(C)(C)O[C@]25OC[C@]2(C=CC(=O)C(C)(C)[C@H]2[C@@H]5O)[C@@H]3CC[C@@H]14
Activity (MDA-MB-231 [8]): 8.3%
Activity (MDA-MB-231 [9]): 5.05%
Activity (MDA-MB-231 [10]): 52.3%
Activity (MDA-MB-231 [11]): Active
Activity (MDA-MB-231 [12]): Dose-dependent effect
Activity (MDA-MB-231 [13]): 10.15%
Activity (MDA-MB-231 [14]): Dose-dependent effect
Activity (MDA-MB-231 [15]): 0.55%
Activity (MDA-MB-231 [16]): 73%
Activity (MDA-MB-231 [17]): Active
Activity (MDA-MB-231 [18]): 83.05%
Activity (MDA-MB-231 [19]): 11.35%
IC50 (MDA-MB-231 [4]): 5.6 µM
IC50 (MCF7): 0.98 µM
Activity (MDA-MB-231 [20]): Active
Activity (MDA-MB-231 [21]): 0.3%
Activity (MDA-MB-231 [22]): Dose-dependent effect
inhibition (MDA-MB-231 [23]): Active
TGI (MDA-MB-231 [24]): Active
Activity (MDA-MB-231 [25]): 0.3%
Activity (MDA-MB-231 [26]): 39.1%
Activity (MDA-MB-231 [27]): 16.55%
IC50 (HMEC): 10.2 µM
IC50 (cells): 6.02 µM
Activity (Mus musculus): Non-toxic

SMILES: C=C1C(=O)[C@@]23[C@@H]4OC(C)(C)O[C@]25OC[C@]2(C(=O)C(C=O)=CC(C)(C)[C@H]2[C@@H]5O)[C@@H]3CC[C@@H]14
Activity (MDA-MB-231 [8]): 11.2%
Activity (MDA-MB-231 [9]): 3.15%
Activity (MDA-MB-231 [10]): 52.25%
Activity (MDA-MB-231 [11]): Active
Activity (MDA-MB-231 [12]): Dose-dependent effect
Activity (MDA-MB-231 [13]): 10.95%
Activity (MDA-MB-231 [14]): Dose-dependent effect
Activity (MDA-MB-231 [15]): 0.2%
Activity (MDA-MB-231 [16]): 69.55%
Activity (MDA-MB-231 [17]): Active
Activity (MDA-MB-231 [18]): 84.95%
Activity (MDA-MB-231 [19]): 11.7%
IC50 (MDA-MB-231 [4]): 3.46 µM
IC50 (MCF7): 1.28 µM
Activity (MDA-MB-231 [20]): Active
Activity (MDA-MB-231 [21]): 0.45%
Activity (MDA-MB-231 [22]): Dose-dependent effect
inhibition (MDA-MB-231 [23]): Active
Activity (MDA-MB-231 [25]): 0.25%
Activity (MDA-MB-231 [26]): 36.1%
Activity (MDA-MB-231 [27]): 19.25%
IC50 (HMEC): 4.51 µM
IC50 (cells): 6.55 µM

SMILES: C=C1C(=O)[C@@]23C(=O)[C@@H](O)[C@@H]4C(C)(C)[C@@H]5OC[C@]4(C(=O)/C5=C\O)[C@@H]2CC[C@@H]1[C@H]3O
IC50 (MDA-MB-231 [4]): > 30 µM
IC50 (MCF7): > 30 µM
